High-throughput results as filed in PubChem BioAssay.
Rows were chosen to be rich in hits. Some 1.9% of all compounds tested hit in one or more screens of this group.
PP1 inh: counter-screen for PP5 inhibitors: inhibitors of human PP1-alpha | P62136 | purified PP1alpha, OMFP fluorescence | inhibition, % at 6.7 µM | 0.9% of 320,000 active | AID 2235;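 active = inhibition above the mean inhibition of all tested compounds plus 3 SD, computed separately for each screening campaign, cut at about 15% in these data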
Target sequence (P62136 whole entry, looked up): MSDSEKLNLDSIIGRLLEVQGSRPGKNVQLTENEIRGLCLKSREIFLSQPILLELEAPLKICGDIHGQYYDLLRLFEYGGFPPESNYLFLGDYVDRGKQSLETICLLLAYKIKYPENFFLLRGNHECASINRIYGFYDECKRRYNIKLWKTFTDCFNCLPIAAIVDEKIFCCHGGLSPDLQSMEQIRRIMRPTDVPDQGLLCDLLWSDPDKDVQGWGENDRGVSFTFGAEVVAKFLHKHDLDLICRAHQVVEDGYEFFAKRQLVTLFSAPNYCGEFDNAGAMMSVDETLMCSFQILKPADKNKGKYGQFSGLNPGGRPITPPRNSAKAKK
EBNA-1 inhibitor: blocks EBNA-1 binding to DNA. 0.34% of 300,000 active. inhibition, % at 14.8 µM. EBNA-1 DNA binding, fluorescence polarization; in the data active = inhibition above about 28%
core dimer inh: blocks dimerization of HCV core protein | TR-FRET GST/Flag-core106 dimerization, 1536-well | inhibition, % at 5 µM | 0.33% of 300,000 active;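 active = inhibition above the mean of all tested compounds plus 3 SD, set per screening campaign, cut at about 45% in these data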
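Assay system – GST-tagged and Flag-tagged HCV core protein residues 1-106 · Quantity – core106 proteins, GST 13.5 nM and Flag 17 nM · Benchmarks – unlabelled core106 and no-GST-core106 wells · Read-out basis – percent inhibition of core106 dimerization signal · Detection – time-resolved FRET, ex 340 nm, em 617 and 671 nm · Schedule – 4 h at 22.5 °C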
NS3 helicase inh: inhibitors of Hepatitis C virus NS3 helicase; NS3 helicase DNA unwinding, Cy5 molecular beacon fluorescence; 0.56% of 290,000 active; inhibition, % at 10.9 µM; AID 1800;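 active = inhibition above the mean of all tested compounds plus 3 SD, set per campaign, cut at about 35% in these data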
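assay system = NS3 helicase fragment of HCV | buffer or medium = MOPS pH 6.5, MgCl2, DTT, Tween20, BSA | timing = 60 min unwinding reaction at 25 °C after ATP addition | signal = Cy5 beacon fluorescence read at start and 1 h | read-out basis = % inhibition of unwinding | control set = low DMSO, high thioflavine S at 110 µM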
ZTA counter: ZTA (EBV) inhibition in EBNA-1 counter-screen; inhibition, % at 11 µM; 0.15% of 320,000 active; ZTA-DNA binding, fluorescence polarization; in the data active = inhibition above about 33%
Target sequence (P03206 whole entry, looked up): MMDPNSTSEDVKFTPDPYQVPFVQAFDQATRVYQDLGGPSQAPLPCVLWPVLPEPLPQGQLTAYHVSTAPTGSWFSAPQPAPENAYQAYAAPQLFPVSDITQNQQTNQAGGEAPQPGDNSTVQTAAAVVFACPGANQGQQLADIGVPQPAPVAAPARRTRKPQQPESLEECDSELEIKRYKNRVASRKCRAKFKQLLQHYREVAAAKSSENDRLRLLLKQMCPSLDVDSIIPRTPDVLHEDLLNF
PP1 inh confirm: human PP1 phosphatase inhibition, confirmation; inhibition, % at 6.7 µM; 52% of 1,900 active; AID 2358; purified PP1alpha, OMFP substrate fluorescence; shares compounds with PP1 inh;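 active = mean PP1 inhibition above a set limit taken from the earlier primary screen, cut at about 15% in these data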
PP5 inh counter: PP5 phosphatase inhibition, counter-screen for PP1 inhibitors. shares compounds with PP1 inh. purified PP5c, OMFP fluorescence. inhibition, % at 6.7 µM. 4% of 1,900 active;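 active = mean PP5 inhibition over triplicate wells above about 9.5% taken from the earlier PP1 screen, limit read from the data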
A number is an active result; n = inactive; x = not tested or not shown.

SMILES	PP1 inh	EBNA-1 inhibitor	core dimer inh	NS3 helicase inh	ZTA counter	PP1 inh confirm	PP5 inh counter
Cc1cc(C)n(-c2nc(Nc3ccccc3C)nc(-n3nc(C)cc3C)n2)n1	35.8	n	n	n	n	38.3	n
COc1ccc(Nc2nc(N3CCCCC3)c3ccccc3n2)cc1	21	n	n	n	n	n	n
O=C(Nc1ccc(N2CCCC2)cc1)c1cc2ccccc2o1	33	n	n	n	n	n	n
O=C(CCN1C(=O)C2CCCCC2C1=O)N1CCN(S(=O)(=O)c2ccccc2)CC1 (stereo not given)	33	n	n	x	n	n	n
Cc1cc(C(=O)Cn2nc(C(=O)O)c3ccccc3c2=O)c(C)n1CCc1ccc(F)cc1	24	n	n	n	n	22	n
CN(C)c1ccc(/C=C/c2nc3ccccc3c(=O)n2-c2ccc(C(=O)O)cc2)cc1	n	n	n	n	n	x	x
COC(=O)c1[nH]c2cc(OC)ccc2c1NC(=O)c1c(F)cccc1F	n	n	n	n	n	x	x
c1ccc(-c2n[nH]c(-c3ccccn3)n2)nc1	27	n	n	n	n	23	n
COc1ccc(NC(=O)CN(C)C(=O)c2c(C)nn(-c3ccccc3)c2Cl)cc1	20.3	n	n	x	n	n	n
Cc1cc(C)n(-c2nc(Nc3ccccc3C(F)(F)F)nc(-n3nc(C)cc3C)n2)n1	29.8	n	n	n	n	17.0	n
Cc1ccccc1-n1c(SC/C(O)=C(\C#N)c2nc3ccccc3[nH]2)nnc1-c1ccncc1	n	n	n	n	n	x	x
COc1cccc(-c2cn3nc4c(nc3n2)CCCC4)c1	n	n	n	n	n	x	x
Cc1cc(=O)[nH]c(N/N=C/c2cc(C)n(CC(F)(F)F)c2C)n1	n	n	n	n	n	x	x
Nc1[nH]n2c(=O)c3c(nc2c1N=Nc1ccccc1)CCCC3	20	n	n	n	n	21	n
CCN(CC)S(=O)(=O)c1ccc(OC)c(NC(=O)c2cc(=O)[nH]c3ccccc23)c1	n	n	n	n	n	x	x
CC1CCCCC1NC(=O)COc1ccccc1C#N (stereo not given)	n	x	x	x	n	x	x
CN(NC(=O)c1ccccc1)C1=NS(=O)(=O)c2ccccc21	n	n	n	n	n	x	x
CCOc1ccc(C2C(C(C)=O)=C(O)C(=O)N2CCc2c[nH]c3ccccc23)cc1 (stereo not given)	22	n	n	n	n	29	n
O=C1c2ccccc2C(O)(c2ccccc2)N1CCc1ccccc1 (stereo not given)	n	n	n	n	n	x	x
COc1ccc(-n2nc(C(=O)O)cc2-c2ccccc2)cc1	26.2	n	n	n	n	24.4	n
Cc1ccc(C)n1-c1ccc(-c2nnco2)cc1	24	n	67	n	n	n	n
CC(Sc1nc2ccccc2s1)C(=O)c1c(N)n(C)c(=O)n(C)c1=O (stereo not given)	n	n	n	n	n	x	x
Cc1cc(-c2csc(N)n2)c(C)n1CCc1ccccc1	21	n	n	n	n	20	n
CCc1ccccc1NC(=S)Nn1cnnc1	x	x	x	n	x	x	x
O=c1[nH]c(/C=C/c2ccccc2Cl)nc2ccccc12	18	n	n	n	n	25	n
SMILES	PP1 inh	EBNA-1 inhibitor	core dimer inh	NS3 helicase inh	ZTA counter	PP1 inh confirm	PP5 inh counter
Cc1ccc(-c2cc(-c3ccccc3)c3c(N)c(S(C)(=O)=O)sc3n2)cc1	n	n	n	n	n	x	x
O=C(N/N=C/c1cc(Br)c(O)c(Br)c1O)c1ccc2c(c1)OCCO2	n	n	n	n	n	x	x
O=C(CN1C(=O)c2ccccc2C1=O)Oc1ccc(Cl)cc1	n	n	n	n	n	x	x
Fc1ccc(-[n+]2nc(Nc3ccccc3)sc2-c2c3ccccc3cc3ccccc23)cc1	21.5	n	n	n	n	n	n
CCCCn1c(SCC(=O)NCc2ccco2)nc2c(sc3ccccc32)c1=O	22	n	n	n	n	24	n
NC(=O)c1ccsc1NC(=O)Cc1ccc([N+](=O)[O-])cc1	n	n	n	n	n	x	x
CCOc1ccc(CN2CCNC(=O)C2CC(=O)NC2CCCCCC2)cc1 (stereo not given)	18	n	n	n	n	n	n
CCCCC(CC)C(=O)Nc1cc(C(=O)NCc2ccc(C)cc2)ccc1N1CCC2(CC1)CC(c1ccccc1)=NO2 (stereo not given)	19	n	n	n	n	n	n
COc1cccc(CN2C(=O)C3CCCN3c3ccc(S(=O)(=O)N4CCOCC4)cc32)c1 (stereo not given)	26	n	n	n	n	25	n
O=[N+]([O-])c1ccc(N2CCN(S(=O)(=O)c3ccc(Cl)cc3)CC2)cc1NCc1cccnc1	19	n	n	n	n	16	n
CCc1ccc(N2CC(C)Cn3c2nc2c3c(=O)[nH]c(=O)n2C)cc1 (stereo not given)	n	n	n	n	n	x	x
O=C(O)C1C2CCC(O2)C1C(=O)Nc1ccc(OC(F)F)cc1 (stereo not given)	68	n	n	n	n	n	26
CN(c1ccccc1)S(=O)(=O)c1ccc(C(=O)Nc2nnc(C3CC3)o2)cc1	21.9	n	n	n	n	18.7	n
CCOC(=O)c1cc(-c2ccccc2)sc1NC(=O)COC(=O)c1cccc(S(N)(=O)=O)c1	19	77	n	n	n	31	n
COC(=O)c1cccc(NC(=O)/C(=C\c2ccccc2)NC(=O)c2ccccc2Cl)c1	n	n	n	n	n	x	x
O=C1NC[C@@H](Cc2cccc3ccccc23)N(CCCCC2CCCCC2)C1=O	21.1	n	n	x	n	n	n
S=c1[nH]nc(COc2ccccc2)n1/N=C/c1cccc(Br)c1	33	n	n	n	n	n	n
O=C(CCNC(=O)N1CCn2c1nc1ccccc12)NCc1ccccc1Cl	n	n	n	n	n	x	x
c1ccc(-c2nnc(-c3ccccn3)nc2NC2CCCCC2)cc1	21	n	n	n	n	n	n
CCCOc1ccc(C2NC(=S)NC(c3ccccc3)=C2C(=O)Nc2ccc(C)cc2)cc1OC (stereo not given)	n	n	n	n	n	x	x
Cc1ccc(C(C(=O)NC2CCCC2)N(CCCO)C(=O)Cn2nnc(-c3ccc(C)o3)n2)cc1 (stereo not given)	n	n	n	n	n	x	x
COc1ccc(CNC(=O)CCN2C(=S)NC(C)(C)CC2C)cc1 (stereo not given)	n	n	n	n	n	x	x
COc1c(OC)c(O)c2c(=O)c(O)c(-c3ccccc3)oc2c1OC	18	n	n	n	n	30	n
O=C(CN1CCOCC1)Nc1nc(-c2ccccc2)cs1	n	n	n	n	n	x	x
O=C(CSc1nnc(SCc2ccc(Cl)cc2)s1)N/N=C/c1c[nH]c2ccccc12	25.1	n	n	n	n	31.6	n
CN(C(=O)COC(=O)C1(C)CC1(Cl)Cl)c1c(N)n(Cc2ccccc2)c(=O)[nH]c1=O (stereo not given)	n	x	x	x	n	x	x
